A selection: hits, their analogues and other compounds. The true share with any hit is near 3.5%.
MrgX1 antag: antagonists of human MrgX1 receptor | MRGX1-HEK293 calcium flux, Fluo-4, BAM8-22 antagonism; active compounds read low | 310,000 compounds, 1.3% hits | B-score at 10 µM | AID 588676;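 active = calcium-response B-score plate-corrected more than 3 library SD below zero, starting fluorescence within 5 deviations, no agonist response on first addition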;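 also: peak minus trough fluorescence over baseline after final BAM8-22 challenge near maximal dose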
Target sequence (Q96LB2 whole entry, looked up): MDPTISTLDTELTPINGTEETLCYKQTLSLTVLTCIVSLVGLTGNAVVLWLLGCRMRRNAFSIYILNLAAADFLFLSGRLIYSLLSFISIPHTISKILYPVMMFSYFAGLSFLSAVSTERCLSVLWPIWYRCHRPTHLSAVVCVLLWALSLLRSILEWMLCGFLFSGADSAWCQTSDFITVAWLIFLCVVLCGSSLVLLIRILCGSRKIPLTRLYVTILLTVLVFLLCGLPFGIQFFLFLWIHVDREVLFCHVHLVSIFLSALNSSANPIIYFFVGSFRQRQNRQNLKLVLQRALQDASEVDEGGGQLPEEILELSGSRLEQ
MrgX1 agonist: activates human MrgX1 receptor signaling | AID 588627 | Q96LB2 | B-score at 10 µM | MrgX1-HEK293 cells, Fluo-4 calcium fluorescence, agonist mode; active compounds read high | 310,000 compounds, 0.44% hits;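 active = calcium response B-score plate-corrected fluorescence ratio at least 3 library SD, with starting fluorescence B-score inside 5 SD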
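Test system: Stable human MrgX1 HEK293 cell line | Schedule: Overnight plating before 1 h dye loading | Read-out basis: Baseline-normalised fluorescence change ratio, B-scored | Detection: Kinetic calcium dye fluorescence, Fluo-4 NW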
RGS4 act: RGS4 potentiation or activation | HEK293 M3R/inducible RGS4, carbachol calcium flux Fluo4; active compounds read low | B-score at 10 µM | 310,000 compounds, 0.92% hits;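 active = B-score of the integrated calcium signal more than 4 SD below the library mean, with starting fluorescence not abnormally high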;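 also: negative B-score means reduced calcium response which marks RGS4 activation or potentiation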
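System – HEK293 FlpIn-TREx cells, stable M3R, doxycycline-inducible RGS4 · Reagent – ECmax carbachol challenge · Times – compound preincubation 20 min at room temperature before agonist · Technique – Fluo4 fluorescence kinetic imaging of calcium · Measure – B score of integrated Fluo4 ratio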
RGS4 inh: inhibitors of human RGS4; B-score at 10 µM; HEK293 M3R/RGS4 inducible, Fluo-4 calcium flux; active compounds read high; triggered by carbachol at its EC20; P49798; 310,000 compounds, 0.45% hits;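 active = B-score, a plate-corrected calcium signal, over three deviations above library mean, with baseline fluorescence within five deviations of library mean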;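 also: RGS4 expression induced by doxycycline in cells with stable M3 receptor; B-score is computed from the integrated fluorescence ratio over baseline after carbachol; higher B-score means a larger calcium signal and so more RGS4 inhibition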
Target sequence (P49798 whole entry, looked up): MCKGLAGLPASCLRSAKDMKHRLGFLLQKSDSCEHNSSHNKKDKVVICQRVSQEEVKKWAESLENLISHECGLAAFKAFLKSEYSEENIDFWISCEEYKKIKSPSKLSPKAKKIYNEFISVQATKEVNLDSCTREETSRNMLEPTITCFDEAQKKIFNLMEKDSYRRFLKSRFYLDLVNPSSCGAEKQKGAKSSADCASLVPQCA
MrgX1 PAM: human MrgX1 positive allosteric modulation, primary screen; B-score at 10 µM; 310,000 compounds, 0.63% hits; MrgX1-HEK293, Fluo-4 calcium flux, FDSS; active compounds read high;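 active = plate-corrected calcium response at least 3 library SD above typical, normal starting fluorescence, not activating the receptor alone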;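 also: compound read alongside a low EC10 to EC30 dose of BAM8-22 agonist; peak minus trough fluorescence over baseline measured at the second addition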
Starred values were filed as active, the others as inactive; i = inactive; . = no result given.

SMILES	MrgX1 antag	MrgX1 agonist	RGS4 act	RGS4 inh	MrgX1 PAM
C/C(=N\NC(=O)c1cc(-c2cccc(OC(C)C)c2)nc2ccccc12)c1cccnc1	i	i	-9*	i	i
NC(=O)C1CCN(CC(=O)N2N=CCC2c2ccccc2)CC1 (configuration not stated)	-5.8*	i	i	i	i
CCOc1ccc(N=c2scc(-c3ccccc3)n2CCO)cc1	i	i	i	i	i
CSc1nc2c(c(=O)[nH]c(=O)n2C)n1Cc1ccccc1Cl	i	i	i	i	i
Cc1ccc(C(C)C)c(OCCN(C)C)c1	i	i	-7.1*	i	i
CCn1ccnc1CN1CCC(n2nccc2NC(=O)c2ccccc2OC)CC1	i	i	i	i	i
CC(=O)O[C@]1(C(C)=O)CC[C@H]2[C@@H]3C=CC4=CC(=O)C=C[C@]4(C)[C@H]3CC[C@@]21C	i	i	i	i	i
CN(C(=O)COC(=O)C1CSC2(C)CCC(=O)N12)c1ccccc1 (configuration not stated)	i	i	i	i	i
Cc1ccc(C(=O)NCc2nnc(SCC(=O)NC(C)c3ccccc3)n2C)cc1 (configuration not stated)	i	i	i	i	i
COc1ccc(CN2CCN(Cc3ccc(Br)cc3)CC2)c(OC)c1OC	i	i	i	i	i
COc1cc(CNCCO)cc(Br)c1OCc1cccs1	i	i	i	i	i
O=C(O)c1cccc(-n2nc(-c3ccc(Cl)c([N+](=O)[O-])c3)c3ccccc3c2=O)c1	i	i	i	i	i
N=C1/C(=C\c2ccc(SCc3ccccc3)o2)C(=O)N=C2SC=NN12	i	i	i	i	8.7*
CCOC(=O)N1CCN(C(=O)CN(C)S(=O)(=O)c2ccc(OCC)cc2)CC1	i	i	i	i	i
Fc1ccc(C2CCNCC2COc2ccc3c(c2)OCO3)cc1 (configuration not stated)	i	i	-8.8*	i	i
FCCCOc1ccc(/C=N/OCc2ccc(Cl)cc2Cl)cc1	-5.5*	i	i	i	i
O=C1OC[C@H](Cc2ccc3c(c2)OCO3)/C1=C\c1ccc2c(c1)OCO2	-4.6*	i	i	i	i
O=C(NCCOc1ccccc1)c1ccccc1Cl	i	i	i	i	i
Cc1ccc(C(=O)NC(=S)NNC(=O)COc2ccc([N+](=O)[O-])cc2)cc1	i	i	i	i	6.9*
CCCC(=O)Nc1ccc(-c2csc(N/N=C\c3ccncc3)n2)cc1	-5.4*	i	-7.2*	i	i
O=C(CN1C(=O)NC2(CCc3ccccc32)C1=O)c1c[nH]c2ccccc12 (configuration not stated)	i	i	i	i	i
CCOC(=O)N1CCN(c2nc(-c3cccs3)nc3ccccc23)CC1	i	i	-7.3*	i	i
Cc1cc(Br)ccc1NC(=S)NCCc1ccccc1	i	i	i	i	i
Cc1ccc(C(=O)Nc2ccc(S(=O)(=O)N3CCc4ccccc4C3)cc2)o1	i	i	i	i	i
O=C(O)CC1(c2ccc(F)cc2)C2CC3CC(C2)CC1C3 (configuration not stated)	-6.7*	i	i	i	i
SMILES	MrgX1 antag	MrgX1 agonist	RGS4 act	RGS4 inh	MrgX1 PAM
Cc1ccc(N2C3=C(C(=O)CC(C)(C)C3)C(c3cn(C)nc3C)C3=C2CC(C)(C)CC3=O)cc1	-6.6*	i	i	i	i
COc1ccccc1-n1ccnc(SCC(=O)NCCc2ccccc2)c1=O	i	i	i	i	i
Cc1cc(=O)[nH]c(SCC(=O)Nc2ccc(F)cc2)c1C#N	i	i	i	i	i
COc1cc(CNC(=O)c2ccc3oc(C(C)C)nc3c2)cc(OC)c1	i	i	i	i	i
O=C(CCl)N=c1sccn1Cc1ccccc1Cl	i	i	-7.3*	i	i
O=C1NC2(CCCCCC2)C(=O)N1Cc1cccc([N+](=O)[O-])c1	i	i	i	i	i
CC1(C)CC2CC(C)(CN2/C=N/c2sc3c(c2C#N)CC(C)(C)NC3(C)C)C1 (configuration not stated)	-4.5*	i	i	i	i
N#Cc1ccsc1NC(=O)c1ccc(Cl)c([N+](=O)[O-])c1	-4.9*	i	i	i	i
COc1ccc(C(c2nnnn2C2CCCC2)N2CCN(C(=O)c3ccco3)CC2)cc1OC (configuration not stated)	i	i	i	i	i
O=C(c1c(F)c(F)c(F)c(F)c1F)N1CCN(c2cccc(C(F)(F)F)c2)CC1	i	i	-7.2*	i	i
N=C1/C(=C\c2ccc(OC(=O)c3ccco3)cc2)C(=O)N=C2SC=NN12	.	.	i	i	.
CC1=NN(c2ccc(Br)cc2)C(=O)/C1=C/c1ccc(-c2ccccc2C(=O)O)o1	i	i	i	i	9.3*
Cc1ccc(C(=O)N2NC(c3ccc(F)cc3)C3C(=O)N(c4ccc(C)c(C)c4)C(=O)C32)cc1 (configuration not stated)	i	i	i	i	i
COC(=O)C1CCN(CC(=O)Nc2cc(Cl)ccc2OC)CC1	i	i	i	i	21*
C#CCOCCOCCOCCNc1nc(N2CCN(C(=O)CCCCCCCCCCNC(=O)[C@H](CCCCN)n3cc(CCCC(=O)O)nn3)CC2)nc(N2CCN(C(=O)CCCCCCCCCCNC(=O)[C@H](CCCN=C(N)N)n3cc(C[C@@H](C)CC)nn3)CC2)n1	i	40*	.	.	i
Cc1nc2ccccn2c1/C(O)=C1\C(=O)C(=O)N(CCCN(C)C)C1c1ccc(F)cc1 (configuration not stated)	-4.8*	i	.	.	i
CN(c1ccccc1)S(=O)(=O)c1ccc(C(=O)N2CCCC(C(F)(F)F)C2)cc1 (configuration not stated)	i	i	i	i	i
CCCCN(C)CCCNC(=O)c1cn(CC)c2ccc(S(=O)(=O)N3CCc4ccccc4C3)cc2c1=O	i	i	-7.7*	i	i
COc1ccc(C(=O)NC(=S)NNC(=O)c2ccc(NC(=O)C(C)C)cc2)cc1	-5.8*	i	i	i	i
COc1cccc(/C=N/Nc2ncnc(Cl)c2N)c1O	i	i	i	i	i
O=C(CSCc1c(Cl)cccc1Cl)Nc1ccc2c(c1)OCO2	i	i	-7.5*	i	i
Nc1nonc1-n1nnc(C(=O)N/N=C/c2cc(Cl)ccc2O)c1CN1CCCCCC1	i	i	i	i	i
COc1ccc(/C=N/Nc2cc(C)nc3ccc(OC)cc23)c(OC)c1	i	i	-7.7*	i	i
Cc1ccc(Nc2cc(C)c3c(O)cccc3n2)cc1C	i	i	i	i	i
O=C(C1CCN(S(=O)(=O)c2ccc(F)cc2)CC1)N1CCOCC1	i	i	i	i	i
COCCN(CCOC)c1nc(-c2ccc(Cl)cc2)nc2ccccc12	i	i	-7.3*	i	i
O=C(COc1ccc(Cl)cc1)NNC(=S)NCc1ccccc1	i	i	i	i	i
CCNc1nc(Oc2c(Cl)cccc2Cl)cc(C(F)(F)F)n1	i	i	i	i	i
